# Experimental data taken from ChEMBL document CHEMBL5696444 (Nat Commun, 2017).
# Legend:
# [1] = system: HCT-116; assay: Induction of apoptosis in human HCT-116 cells assessed as viable cells at 0.5 uM incubated for > 6 hrs by annexin V/PI staining based analysis (Rvb=90.04%); format: functional; conditions: read-out: Activity
# [2] = system: HCT-116; assay: Induction of apoptosis in human HCT-116 cells assessed as early apoptosis at 0.5 uM incubated for > 6 hrs by annexin V/PI staining based analysis (Rvb=3.29%); format: functional
# [3] = system: HCT-116; assay: Induction of apoptosis in human HCT-116 cells assessed as necrosis cells at 0.5 uM incubated for > 6 hrs by annexin V/PI staining based analysis (Rvb=0.55%); format: functional
# [4] = system: HCT-116; assay: Induction of apoptosis in human HCT-116 cells assessed as early apoptosis at 1 uM incubated for > 6 hrs by annexin V/PI staining based analysis (Rvb=3.29%); format: functional
# [5] = system: HCT-116; assay: Induction of apoptosis in human HCT-116 cells assessed as early apoptosis at 10 uM incubated for > 6 hrs by annexin V/PI staining based analysis (Rvb=3.29%); format: functional
# [6] = target: SRSF protein kinase 1 (Homo sapiens) (UniProt Q96SB4); assay: Inhibition of SRPK1 (unknown origin) at 1110 nM in the presence of ATP by Kinome scan method relative to control; conditions: time > 6.0 hrs
# [7] = target: Tyrosine-protein kinase ABL1 (Homo sapiens) (UniProt P00519); assay: Inhibition of ABL1 (unknown origin) at 100 nM in the presence of ATP by Kinome scan method relative to control
# [8] = target: RAC-alpha serine/threonine-protein kinase (Homo sapiens) (UniProt P31749); assay: Inhibition of AKT1 (unknown origin) at 100 nM in the presence of ATP by Kinome scan method relative to control
# [9] = target: Aurora kinase B (Homo sapiens) (UniProt Q96GD4); assay: Inhibition of AURKB (unknown origin) at 100 nM in the presence of ATP by Kinome scan method relative to control
# [10] = target: Glycogen synthase kinase-3 beta (Homo sapiens) (UniProt P49841); assay: Inhibition of GSK3B (unknown origin) at 100 nM in the presence of ATP by Kinome scan method relative to control
# [11] = target: Inhibitor of nuclear factor kappa-B kinase subunit beta (Homo sapiens) (UniProt O14920); assay: Inhibition of IKBKB (unknown origin) at 100 nM in the presence of ATP by Kinome scan method relative to control
# [12] = target: Tyrosine-protein kinase JAK2 (Homo sapiens) (UniProt O60674); assay: Inhibition of JAK2 (unknown origin) at 1000 nM in the presence of ATP by Kinome scan method relative to control
# [13] = target: Mitogen-activated protein kinase 1 (Homo sapiens) (UniProt P28482); assay: Inhibition of MAPK1 (unknown origin) at 1000 nM in the presence of ATP by Kinome scan method relative to control
# [14] = target: Mitogen-activated protein kinase 11 (Homo sapiens) (UniProt Q15759); assay: Inhibition of MAPK11 (unknown origin) at 100 nM in the presence of ATP by Kinome scan method relative to control
# [15] = target: MAP kinase-activated protein kinase 2 (Homo sapiens) (UniProt P49137); assay: Inhibition of MAPKAPK2 (unknown origin) at 1000 nM in the presence of ATP by Kinome scan method relative to control
# [16] = target: Serine/threonine-protein kinase Nek2 (Homo sapiens) (UniProt P51955); assay: Inhibition of NEK2 (unknown origin) at 100 nM in the presence of ATP by Kinome scan method relative to control
# [17] = target: Serine/threonine-protein kinase pim-1 (Homo sapiens) (UniProt P11309); assay: Inhibition of PIM1 (unknown origin) at 1000 nM in the presence of ATP by Kinome scan method relative to control
# [18] = target: Protein kinase C alpha type (Homo sapiens) (UniProt P17252); assay: Inhibition of PRKCA (unknown origin) at 1000 nM in the presence of ATP by Kinome scan method relative to control
# [19] = target: Focal adhesion kinase 1 (Homo sapiens) (UniProt Q05397); assay: Inhibition of PTK2 (unknown origin) at 100 nM in the presence of ATP by Kinome scan method relative to control
# [20] = target: Proto-oncogene tyrosine-protein kinase receptor Ret (Homo sapiens) (UniProt P07949); assay: Inhibition of RET (unknown origin) at 100 nM in the presence of ATP by Kinome scan method relative to control
# [21] = target: Rho-associated protein kinase 1 (Homo sapiens) (UniProt Q13464); assay: Inhibition of ROCK1 (unknown origin) at 1000 nM in the presence of ATP by Kinome scan method relative to control
# [22] = target: Ribosomal protein S6 kinase beta-1 (Homo sapiens) (UniProt P23443); assay: Inhibition of RPS6KB1 (unknown origin) at 100 nM in the presence of ATP by Kinome scan method relative to control
# [23] = target: Proto-oncogene tyrosine-protein kinase Src (Homo sapiens) (UniProt P12931); assay: Inhibition of SRC (unknown origin) at 1000 nM in the presence of ATP by Kinome scan method relative to control
# [24] = target: PI3-kinase p110-alpha/p85-alpha (Homo sapiens) (UniProt P27986+P42336); assay: Inhibition of PIK3CA/PIK3R1 (unknown origin) at 100 nM in the presence of ATP by Kinome scan method relative to control; format: protein-complex assay
# [25] = system: HCT-116; assay: Induction of cell cycle arrest in human HCT-116 cells assessed as G0/G1 phase at 0.1 uM incubated for 6 hrs by flow cytometry analysis (Rvb=35.0%); format: functional
# [26] = system: HCT-116; assay: Induction of cell cycle arrest in human HCT-116 cells assessed as S phase at 1 uM incubated for 24 hrs by flow cytometry analysis (Rvb=46.4%); format: functional
# [27] = system: HCT-116; assay: Induction of cell cycle arrest in human HCT-116 cells assessed as sub G0/G1 phase at 5 uM incubated for 24 hrs by flow cytometry analysis (Rvb=2.5%); format: functional
# [28] = target: Dual specificity protein kinase CLK1 (Homo sapiens) (UniProt P49759); assay: Inhibition of CLK (unknown origin) in human HCT-116 cells assessed as induction in alternative splicing effect in S6K skipped exon /canonical form incubated for 6 hrs by RT-PCR analysis; format: cell-based; conditions: dose 0.2-5 µM
# Method in brief: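 Cells exposed to graded T3 concentrations for 6 h (chosen to avoid cytotoxicity), with a DMSO vehicle control. Total RNA was reverse-transcribed with oligo-dT primers. Targeted splice or conjoined-gene products were quantified by real-time qPCR or by targeted next-generation sequencing. Conjoined-gene isoform expression was normalized to a sequenced housekeeping gene.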
# [29] = target: 3-phosphoinositide-dependent protein kinase 1 (PDPK1) (Homo sapiens) (UniProt O15530); assay: Inhibition of PDK1 Direct (unknown origin) at 100 nM in the presence of ATP by Kinome scan method relative to control
# [30] = target: Dual specificity tyrosine-phosphorylation-regulated kinase 1B (Homo sapiens, UniProt Q9Y463); assay: Inhibition of DYRK1B (unknown origin) using ULight-MBP peptide as substrate incubated for 10 mins in presence of ATP incubated for 45 mins by LANCE Ultra kinase assay
# Dual specificity tyrosine-phosphorylation-regulated kinase 1B, sequence (Q9Y463 whole entry): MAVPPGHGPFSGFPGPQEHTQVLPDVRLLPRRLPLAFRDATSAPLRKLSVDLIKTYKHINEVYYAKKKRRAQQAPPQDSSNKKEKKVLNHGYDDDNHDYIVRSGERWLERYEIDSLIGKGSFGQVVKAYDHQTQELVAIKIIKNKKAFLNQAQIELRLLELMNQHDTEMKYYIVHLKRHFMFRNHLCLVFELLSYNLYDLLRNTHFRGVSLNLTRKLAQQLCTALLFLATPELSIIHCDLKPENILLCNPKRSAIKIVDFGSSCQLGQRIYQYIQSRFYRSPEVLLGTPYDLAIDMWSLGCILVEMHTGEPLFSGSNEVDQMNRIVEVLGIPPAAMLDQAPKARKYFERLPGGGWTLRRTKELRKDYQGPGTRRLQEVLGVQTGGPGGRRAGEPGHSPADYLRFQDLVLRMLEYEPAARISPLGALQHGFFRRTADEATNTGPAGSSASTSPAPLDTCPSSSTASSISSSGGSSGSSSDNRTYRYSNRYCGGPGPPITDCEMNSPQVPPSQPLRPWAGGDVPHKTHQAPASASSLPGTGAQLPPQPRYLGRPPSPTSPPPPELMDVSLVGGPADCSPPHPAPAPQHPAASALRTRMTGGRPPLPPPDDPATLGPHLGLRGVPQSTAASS
# Mitogen-activated protein kinase 1 (Homo sapiens), sequence (P28482 whole entry): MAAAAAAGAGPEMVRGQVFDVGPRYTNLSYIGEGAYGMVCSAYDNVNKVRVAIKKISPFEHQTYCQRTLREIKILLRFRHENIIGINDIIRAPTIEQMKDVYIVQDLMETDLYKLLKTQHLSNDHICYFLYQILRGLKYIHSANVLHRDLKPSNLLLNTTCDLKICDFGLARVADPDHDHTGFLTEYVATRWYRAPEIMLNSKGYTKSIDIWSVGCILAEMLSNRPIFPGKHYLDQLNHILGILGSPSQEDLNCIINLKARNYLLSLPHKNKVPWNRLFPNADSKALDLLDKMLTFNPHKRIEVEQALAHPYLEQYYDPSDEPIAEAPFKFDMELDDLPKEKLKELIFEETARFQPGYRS
# Glycogen synthase kinase-3 beta (Homo sapiens), sequence (P49841 whole entry, looked up): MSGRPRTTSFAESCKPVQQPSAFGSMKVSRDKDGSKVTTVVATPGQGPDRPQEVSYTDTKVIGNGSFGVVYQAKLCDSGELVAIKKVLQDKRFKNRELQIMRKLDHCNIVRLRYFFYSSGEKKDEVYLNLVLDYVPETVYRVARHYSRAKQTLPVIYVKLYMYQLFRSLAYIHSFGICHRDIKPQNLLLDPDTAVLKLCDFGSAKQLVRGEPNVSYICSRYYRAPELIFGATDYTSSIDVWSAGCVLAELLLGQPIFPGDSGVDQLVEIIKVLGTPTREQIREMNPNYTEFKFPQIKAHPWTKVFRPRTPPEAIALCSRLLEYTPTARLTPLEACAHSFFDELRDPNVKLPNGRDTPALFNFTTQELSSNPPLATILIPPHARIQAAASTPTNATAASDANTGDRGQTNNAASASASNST
# Serine/threonine-protein kinase Nek2 (Homo sapiens), sequence (P51955 whole entry): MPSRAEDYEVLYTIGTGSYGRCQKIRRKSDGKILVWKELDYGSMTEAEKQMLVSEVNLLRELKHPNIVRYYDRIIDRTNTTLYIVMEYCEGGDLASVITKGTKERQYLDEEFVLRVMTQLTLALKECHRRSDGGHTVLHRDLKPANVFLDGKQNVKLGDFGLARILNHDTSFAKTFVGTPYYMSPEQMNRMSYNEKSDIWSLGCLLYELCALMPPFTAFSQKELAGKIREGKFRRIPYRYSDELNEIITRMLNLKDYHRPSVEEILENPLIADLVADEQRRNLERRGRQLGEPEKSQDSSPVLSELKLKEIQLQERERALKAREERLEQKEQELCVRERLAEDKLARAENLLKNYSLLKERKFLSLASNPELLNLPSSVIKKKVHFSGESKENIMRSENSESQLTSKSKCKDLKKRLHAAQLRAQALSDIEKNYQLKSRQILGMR
# Focal adhesion kinase 1 (Homo sapiens), sequence (Q05397 2-1052 limits assumed): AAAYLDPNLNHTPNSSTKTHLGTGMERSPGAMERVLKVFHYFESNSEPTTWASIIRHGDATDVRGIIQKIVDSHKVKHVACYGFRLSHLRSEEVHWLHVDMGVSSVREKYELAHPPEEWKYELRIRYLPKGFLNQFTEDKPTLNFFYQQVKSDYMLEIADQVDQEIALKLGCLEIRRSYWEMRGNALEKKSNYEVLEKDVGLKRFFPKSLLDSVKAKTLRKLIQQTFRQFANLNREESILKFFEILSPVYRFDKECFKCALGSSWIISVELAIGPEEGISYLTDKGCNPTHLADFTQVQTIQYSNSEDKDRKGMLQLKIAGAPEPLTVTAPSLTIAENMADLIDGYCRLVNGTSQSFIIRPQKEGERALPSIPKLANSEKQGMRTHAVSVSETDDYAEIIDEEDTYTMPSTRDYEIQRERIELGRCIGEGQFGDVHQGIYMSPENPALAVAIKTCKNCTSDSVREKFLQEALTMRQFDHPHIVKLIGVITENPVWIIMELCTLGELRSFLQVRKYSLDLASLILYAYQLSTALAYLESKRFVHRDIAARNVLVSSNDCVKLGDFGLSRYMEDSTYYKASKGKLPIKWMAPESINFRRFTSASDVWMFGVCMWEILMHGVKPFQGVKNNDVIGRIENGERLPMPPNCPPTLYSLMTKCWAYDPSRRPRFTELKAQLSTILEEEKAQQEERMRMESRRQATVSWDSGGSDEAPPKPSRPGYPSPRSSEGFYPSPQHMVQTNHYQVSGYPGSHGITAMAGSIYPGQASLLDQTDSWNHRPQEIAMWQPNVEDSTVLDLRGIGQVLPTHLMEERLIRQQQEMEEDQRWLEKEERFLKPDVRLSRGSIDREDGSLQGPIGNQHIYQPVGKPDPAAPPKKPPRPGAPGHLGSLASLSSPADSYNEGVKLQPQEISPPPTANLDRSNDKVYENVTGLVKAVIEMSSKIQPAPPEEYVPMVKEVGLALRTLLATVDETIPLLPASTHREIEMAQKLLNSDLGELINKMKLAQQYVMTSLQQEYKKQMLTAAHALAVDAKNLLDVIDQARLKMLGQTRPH
# Serine/threonine-protein kinase pim-1 (Homo sapiens), sequence (P11309 whole entry, looked up): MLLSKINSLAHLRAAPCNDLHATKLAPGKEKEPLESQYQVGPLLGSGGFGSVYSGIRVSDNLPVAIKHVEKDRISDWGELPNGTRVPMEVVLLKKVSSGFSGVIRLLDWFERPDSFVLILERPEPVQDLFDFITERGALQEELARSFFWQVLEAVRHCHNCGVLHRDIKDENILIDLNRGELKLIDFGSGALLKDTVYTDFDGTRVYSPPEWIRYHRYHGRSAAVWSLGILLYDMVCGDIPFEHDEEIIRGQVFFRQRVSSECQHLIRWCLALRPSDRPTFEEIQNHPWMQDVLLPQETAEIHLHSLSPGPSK
# Mitogen-activated protein kinase 11 (Homo sapiens), sequence (Q15759 whole entry): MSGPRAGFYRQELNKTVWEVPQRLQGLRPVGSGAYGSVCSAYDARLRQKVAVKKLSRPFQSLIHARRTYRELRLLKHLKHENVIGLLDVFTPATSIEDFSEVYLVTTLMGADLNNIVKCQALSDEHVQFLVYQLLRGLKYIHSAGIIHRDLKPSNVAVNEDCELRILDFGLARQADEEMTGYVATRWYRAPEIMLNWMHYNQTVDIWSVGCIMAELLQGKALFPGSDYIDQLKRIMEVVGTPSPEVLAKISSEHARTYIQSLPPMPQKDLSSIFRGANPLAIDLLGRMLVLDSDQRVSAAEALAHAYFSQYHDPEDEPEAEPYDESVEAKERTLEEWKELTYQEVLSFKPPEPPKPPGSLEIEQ
# Tyrosine-protein kinase JAK2 (Homo sapiens), sequence (O60674 whole entry): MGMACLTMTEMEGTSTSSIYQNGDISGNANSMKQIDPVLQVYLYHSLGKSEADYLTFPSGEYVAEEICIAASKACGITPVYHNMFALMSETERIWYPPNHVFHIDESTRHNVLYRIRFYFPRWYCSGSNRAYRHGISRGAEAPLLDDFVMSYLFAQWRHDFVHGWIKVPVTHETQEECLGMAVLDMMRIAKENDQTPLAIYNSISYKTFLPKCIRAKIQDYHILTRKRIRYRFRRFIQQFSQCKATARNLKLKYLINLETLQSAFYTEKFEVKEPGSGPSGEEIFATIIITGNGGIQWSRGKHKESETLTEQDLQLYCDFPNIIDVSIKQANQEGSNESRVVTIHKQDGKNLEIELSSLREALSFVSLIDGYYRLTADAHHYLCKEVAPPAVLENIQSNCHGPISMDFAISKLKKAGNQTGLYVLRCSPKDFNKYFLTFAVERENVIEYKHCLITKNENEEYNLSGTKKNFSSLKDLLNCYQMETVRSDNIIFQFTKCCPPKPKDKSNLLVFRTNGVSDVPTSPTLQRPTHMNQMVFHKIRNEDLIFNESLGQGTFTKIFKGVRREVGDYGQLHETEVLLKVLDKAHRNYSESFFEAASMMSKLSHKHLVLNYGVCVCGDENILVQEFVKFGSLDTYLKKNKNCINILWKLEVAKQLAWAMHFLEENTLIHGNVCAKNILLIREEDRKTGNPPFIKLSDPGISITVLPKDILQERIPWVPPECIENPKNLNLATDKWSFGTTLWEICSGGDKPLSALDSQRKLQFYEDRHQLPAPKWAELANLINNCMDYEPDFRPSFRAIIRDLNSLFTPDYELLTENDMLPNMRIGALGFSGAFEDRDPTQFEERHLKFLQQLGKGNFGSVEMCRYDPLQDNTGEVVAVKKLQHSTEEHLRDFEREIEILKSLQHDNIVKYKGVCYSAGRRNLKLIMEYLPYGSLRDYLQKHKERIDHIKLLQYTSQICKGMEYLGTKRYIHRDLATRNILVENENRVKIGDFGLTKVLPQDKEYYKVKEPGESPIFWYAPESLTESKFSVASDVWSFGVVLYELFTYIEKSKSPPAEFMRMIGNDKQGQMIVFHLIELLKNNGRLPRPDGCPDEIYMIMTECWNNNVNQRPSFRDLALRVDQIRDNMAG
smiles,measurement,setting,value
CN1CCN(C(=O)C(C)(C)c2ccc(C(=O)Nc3cn4cc(-c5ccncc5)ccc4n3)cc2)CC1 [T3-CLK],viability at 0.5 µM,[1],89.4%
same,Activity,[2],3.04%
same,Activity,[3],0.69%
same,Activity,[4],3.4%
same,Activity,[5],3.7%
same,inhibition,[6],-3%
same,inhibition,[7],10%
same,inhibition,[8],-8%
same,inhibition,[9],7%
same,inhibition,[10],-3%
same,inhibition,[11],-6%
same,inhibition,[12],-6%
same,inhibition,[13],4%
same,inhibition,[14],1%
same,inhibition,[15],2%
same,inhibition,[16],12%
same,inhibition,[17],11%
same,inhibition,[18],4%
same,inhibition,[19],-9%
same,inhibition,[20],-1%
same,inhibition,[21],9%
same,inhibition,[22],2%
same,inhibition,[23],47%
same,inhibition,[24],4%
same,Activity,[25],24%
same,Activity,[26],46.7%
same,Activity,[27],20.9%
same,inhibition,[28],Dose-Dependent Effect
same,inhibition,[29],-1%
same,IC50,[30],230 nM
